NR2E3 ag-1 = NR2E3 agonists in two-hybrid cells, primary screen, cell-based, luminescence, CHO-S, Gal4-NCOR/VP16-NR2E3. Photoreceptor-specific nuclear receptor (Homo sapiens), Q9Y5X4. luciferase. inhibition of corepressor binding, % at 3.98 µM. 0.35% of 360,000 active;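 active = inhibition above the mean of all tested compounds plus 3 SD, cut at about 70% in these data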;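 note: higher means lower luciferase signal from less NR2E3 corepressor binding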
PG9 binder = binders of HIV-1 gp120 antibody PG9, primary screen, biochemical, TR-FRET; HIV-1 gp120 / PG9 antibody interaction; TR-FRET gp120-PG9 antibody binding; inhibition, % at 6.7 µM; 0.43% of 360,000 active; AID 624416, 2012; in the data active = inhibition above about 8.5%
Rev-erbA mod = modulators of Rev-erb alpha DNA binding, primary screen, biochemical, FITC-DNA, fluorescence polarization, uHTS | Nuclear receptor subfamily 1 group D member 1 (Homo sapiens), P20393 | Rev-erbα–FITC-DNA binding, 90 min | activity, % at 10 µM | 0.79% of 370,000 active | AID 1259318, 2017;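 active = activity above about 14%, limit read from the data; passing the limit was not always enough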
Target sequence (P20393 whole entry, looked up): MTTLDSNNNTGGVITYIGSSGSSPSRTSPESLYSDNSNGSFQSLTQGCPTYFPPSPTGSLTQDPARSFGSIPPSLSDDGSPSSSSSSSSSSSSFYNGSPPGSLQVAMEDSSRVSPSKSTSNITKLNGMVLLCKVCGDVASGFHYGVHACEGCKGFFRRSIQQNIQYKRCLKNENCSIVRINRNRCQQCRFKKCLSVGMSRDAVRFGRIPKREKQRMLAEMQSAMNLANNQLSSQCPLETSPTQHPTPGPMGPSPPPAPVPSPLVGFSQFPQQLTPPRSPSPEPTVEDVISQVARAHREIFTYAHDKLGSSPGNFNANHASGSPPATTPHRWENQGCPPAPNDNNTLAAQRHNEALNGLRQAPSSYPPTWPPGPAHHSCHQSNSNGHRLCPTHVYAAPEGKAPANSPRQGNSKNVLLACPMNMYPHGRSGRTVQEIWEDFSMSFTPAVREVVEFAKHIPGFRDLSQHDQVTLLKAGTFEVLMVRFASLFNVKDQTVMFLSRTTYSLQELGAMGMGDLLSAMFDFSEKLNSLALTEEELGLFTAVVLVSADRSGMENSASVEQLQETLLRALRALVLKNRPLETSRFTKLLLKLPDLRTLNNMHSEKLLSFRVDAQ
NR2E3 ag-2 = inhibitors of NR2E3-RetCOR corepressor binding, primary screen, NR2E3 agonist project, biochemical, TR-FRET, GST-NR2E3, biotin-RetCOR; Photoreceptor-specific nuclear receptor (Homo sapiens), Q9Y5X4; 1536-well; inhibition of corepressor binding, % at 4.78 µM; 0.12% of 320,000 active; AID 2300, 2010;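 active = percent inhibition above the cutoff of mean plus 3 SD of all tested compounds, set per screening campaign, cut at about 20% in these data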
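Material: NR2E3–RetCOR corepressor complex | Quantity: 1.35 nM GST-tagged NR2E3 final | Schedule: 5 h at 4 °C | Replication: Singlicate compound wells | Reagent: RetCOR corepressor, biotinylated, 7 nM | Controls: Biotin wells as high control, 0.6% DMSO wells as low control | Signal: TR-FRET, Eu(K)-anti-GST donor, streptavidin-D2 acceptor, ex 340, em 617/671 nm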
NR2E3 ag conf = NR2E3 agonist confirmation in cells, cell-based, luminescence, CHO-S two-hybrid. 51% of 2,300 active. shares compounds with NR2E3 ag-1. CHO-S mammalian two-hybrid NR2E3-NCOR, luciferase luminescence. inhibition, % at 3.98 µM;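 active = average inhibition above a cutoff equal to the mean inhibition of all tested compounds plus one SD, cut at about 70% in these data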
VP16 counter = GAL4-VP16 reporter modulators, confirmation, counter-screen for NR2E3 agonist project, cell-based, luminescence, CHO-S, high throughput | shares compounds with NR2E3 ag-1 | CHO-S GAL4-VP16 luciferase reporter | inhibition, % at 3.98 µM | 29% of 2,300 active | AID 624379, 2012;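 active = mean inhibition above a cutoff equal to the average over all tested compounds plus one standard deviation, cut at about 70% in these data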;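 note: luciferase from a UAS reporter driven by GAL4-VP16 transactivation; higher means less reporter light so more repression of VP16 activity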
Each line names hits and unclear results; the compound was inactive in the other large screens (follow-up assays come after a bar, where shown). Sampled rows, rich in hits. Any-hit rate of the full collection: about 1.4%.

Cc1cc(/C=C2\SC(=S)NC2=O)cc(C)c1O	none
O=[N+]([O-])c1ccc2c(c1)nc1n2CCSC1	none
CCCC(C(=O)NCC1CCCO1)N(Cc1ccccc1)C(=O)CNS(=O)(=O)c1ccccc1 (centres undefined)	none
COc1ccccc1-c1nnc(SCC(=O)Nc2nc(-c3ccccc3)cs2)n1C	none
O=C1NC(=S)S/C1=C\c1cc(Cl)cc(Cl)c1O	none (no result: NR2E3 ag-2) | NR2E3 ag conf 73.0 | VP16 counter inactive
Cc1ccc2c(c1C)-c1c(ccc(C)c1C)C(=O)C2=O	none (no result: NR2E3 ag-2) | NR2E3 ag conf inactive | VP16 counter inactive
CSc1ccccc1OCc1cc(C(=O)N2CCCC2c2nonc2C)no1 (centres undefined)	none
CC(=O)N1c2ccc(S(=O)(=O)N3CCCCC3)cc2CC1C(=O)Nc1ccccc1C(F)(F)F (centres undefined)	none
Cc1cc(C)cc(N(C(=O)c2csnn2)C(C(=O)NC2CCCCC2)c2ccncc2)c1 (centres undefined)	none
O=C(CSc1nc(C2CC2)nc2ccccc12)Nc1ccccc1	none
Cc1nn(Cc2cccc(C(=O)N3CCCC(C)C3)c2)c(C)c1[N+](=O)[O-] (centres undefined)	none
CCN1/C(=C/c2ccc3ccccc3[n+]2CCCS(=O)(=O)[O-])C=Cc2cc(C)ccc21	none (no result: NR2E3 ag-2)
O=C(OCC(=O)N1CCN(c2ccccc2)CC1)c1ccncc1	none
O=C(COC(=O)[C@@H]1CCCN1C(=O)c1cccs1)NCCc1ccccc1	none
Cc1ccc(OCC(=O)Nc2ccc3c(c2)OCCO3)cc1C	none | NR2E3 ag conf inactive | VP16 counter inactive
CCCCCCCCCCCCN1[C@@H](CC(=O)O)c2cc(F)ccc2S1(=O)=O	NR2E3 ag-1 94.8 | NR2E3 ag conf 94.2 | VP16 counter inactive
Cc1ccc(NC(=O)c2c(C(F)(F)F)nn(C)c2SCc2ccc(Cl)cc2)cc1C	none
Cc1ccc(Nc2c(-c3ccccn3)nc3cccc(C)n23)cc1	NR2E3 ag-1 96 | NR2E3 ag conf 97 | VP16 counter 83
COc1ccc(Cl)cc1NC(=S)NNC(=O)C1(C)CC1(Cl)Cl (centres undefined)	none | NR2E3 ag conf inactive | VP16 counter inactive
Cc1csc2c(N3CCN(C(=S)Nc4ccc(F)cc4F)CC3)ncnc12	NR2E3 ag-1 90 | NR2E3 ag conf 97 | VP16 counter 88
Cc1ccc(OCC(=O)N2CCN(c3nnc(-c4ccc(C)cc4)c4ccccc34)CC2)cc1	none
CCOC(=O)c1cnc(-n2nc(C)cc2C)nc1NC(C)c1ccccc1 (centres undefined)	NR2E3 ag-1 98 | NR2E3 ag conf inactive | VP16 counter inactive
CNc1nc(NCc2ccc(C)cc2C)c2sccc2n1	none (no result: NR2E3 ag-2) | NR2E3 ag conf inactive | VP16 counter inactive
O=C(CCCN1C(=O)S/C(=C\C=C\c2ccccc2)C1=O)Nc1ccc(O)cc1	none | NR2E3 ag conf inactive | VP16 counter inactive
Cc1ccc(C(=O)C2CCN(CC(=O)N(C)C3CCCCC3)CC2)cc1	none (no result: NR2E3 ag-1, PG9 binder, NR2E3 ag-2)
C/C(CC(C)(C)C1CCCCC1)=N\NC(N)=S	NR2E3 ag-1 81 | NR2E3 ag conf inactive | VP16 counter inactive
CCCc1ccc(-c2ccc(/C=C/C(=O)O)cc2)nc1	NR2E3 ag-1 75.1 | NR2E3 ag conf 85.2 | VP16 counter inactive
COc1ccc(NC(C)=O)cc1NC(=O)CSc1nnc(-c2ccncc2)n1C	none
CC(C)CCCCCCCCCCCCC(=O)NCC(=O)NC1C(O)C(O)C(Nc2ncnc3nc[nH]c23)OC1C(O)CO (centres undefined)	NR2E3 ag-1 100 (no result: PG9 binder, Rev-erbA mod, NR2E3 ag-2) | NR2E3 ag conf 100 | VP16 counter 101
CCc1nnc(NC(=O)c2ccc(S(=O)(=O)N3CCCc4ccccc43)cc2)o1	none | NR2E3 ag conf 88 | VP16 counter inactive
Cc1ccc(SCCNC(=S)Nc2cc(C)cc(C)c2)cc1	none | NR2E3 ag conf inactive | VP16 counter inactive
COc1ccc(Nc2nc(-c3ccccc3)nc3ccccc23)cc1S(=O)(=O)N1CCOCC1	none
